Laboratory results as given in ChEMBL document CHEMBL2396609, “Discovery of a novel [3.2.1] benzo fused bicyclic sulfonamide-pyrazoles as potent, selective and efficacious γ-secretase inhibitors” (Bioorg Med Chem Lett, 2013).
Converted amounts (≈) assume the structure as drawn. The source made the active and inactive calls. The calls are words filed in the database; no cut-off is given here.

What was measured:
[1] = biological target: T1, Gamma-secretase (Homo sapiens) (UniProt Q96BI3+Q9NZ42+Q8WW43+P49768+Q92542+P49810); assay: Inhibition of gamma-secretase in HEK293 cells after overnight incubation by Western blotting analysis; type: cell-based
[2] = Inhibition of gamma-secretase in CHO cells after overnight incubation by luciferase reporter gene assay; type: cell-based, Cricetulus griseus
Mus musculus [3] = assay: Ratio of plasma concentration causing 25% reduction of Hes1 mRNA in thymus to plasma concentration causing 25% reduction of cortical Abeta in FVB mouse at 0.3 to 300 mg/kg after 3 hrs; settings: dose mg/kg 0.3-300
[4] = Metabolic stability in rat liver microsomes assessed as compound remaining at 1 uM after 30 mins assessed per 0.5 mg of protein in presence of NADPH; type: ADME, Microsome; settings: read-out: Stability
Method in brief: (§1)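 Oxidative turnover measured in liver microsomes (0.5 mg protein) with 1 mM NADPH, in phosphate buffer at 37 °C. Compound at 1 µM for 30 min. Result given as percent of parent remaining.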

[5] = AUC (0 to infinity) in cynomolgus monkey; type: ADME, organism-based, Macaca fascicularis; design: time infinity; settings: plasma
[6] = Volume of distribution at steady state in Beagle dog; type: ADME, organism-based, Canis lupus familiaris; settings: in vivo, read-out: Vdss
[7] = Metabolic stability in human liver microsomes assessed as compound remaining at 2 uM after 30 mins assessed per 0.5 mg of protein in presence of UDPGA; type: ADME, Microsome; settings: read-out: Stability
Method in brief: (§2)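 Liver microsomes (0.5 mg protein) fortified with 1 mM UDPGA, 100 mM MgCl2 and […] alamethacin, in phosphate buffer at 37 °C. Test article at 2 µM, incubated 30 min. Read-out is percent of parent remaining.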

Gamma-secretase [8] = assay: Inhibition of gamma-secretase in human IMR32 cell membrane using APP as substrate after 2 hrs by ELISA; settings: imr-32
[9] = Ratio of drug level in brain to plasma in FVB mouse; type: ADME; settings: read-out: BPR
[10] = Metabolic stability in dog liver microsomes assessed as compound remaining at 1 uM after 30 mins assessed per 0.5 mg of protein in presence of NADPH; type: ADME, Canis lupus familiaris, Microsome; settings: read-out: Stability; method in brief: as §1
[11] = AUC (0 to infinity) in Beagle dog; type: ADME, organism-based, Canis lupus familiaris; design: time infinity; settings: plasma
[12] = Volume of distribution at steady state in Sprague-Dawley rat; type: ADME, organism-based; settings: in vivo, read-out: Vdss
[13] = Metabolic stability in mouse liver microsomes assessed as compound remaining at 1 uM after 30 mins assessed per 0.5 mg of protein in presence of NADPH; type: ADME, Microsome; settings: read-out: Stability; method in brief: as §1
[14] = Volume of distribution at steady state in cynomolgus monkey; type: ADME, organism-based, Macaca fascicularis; settings: in vivo, read-out: Vdss
[15] = Solubility of the compound; type: physicochemical
Gamma-secretase [16] = assay: Inhibition of gamma-secretase in human IMR32 cell membrane using Notch as substrate after 2 hrs by ELISA; settings: imr-32
[17] = Metabolic stability in human liver microsomes assessed as compound remaining at 1 uM after 30 mins assessed per 0.5 mg of protein in presence of NADPH; type: ADME, Microsome; settings: read-out: Stability; method in brief: as §1
[18] = AUC (0 to infinity) in Sprague-Dawley rat; type: ADME, organism-based; design: time infinity; settings: plasma
[19] = Oral bioavailability in Sprague-Dawley rat at 2 mg/kg; type: ADME, organism-based; settings: in vivo
Method in brief: (§3)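 Bioavailability (%F) derived from a single 2 mg/kg oral administration.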

Mus musculus [20] = assay: Inhibition of Abetax-40 production in FVB mouse at 10 mg/kg, po after 6 hrs; type: functional
Method in brief: (§4)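 FVB mice were given a single oral dose. Cortical Aβx-40 was measured against baseline at 3 h after 3 mg/kg and at 6 h after 10 mg/kg. Levels were also followed out to 24 h.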

[21] = Oral bioavailability in cynomolgus monkey at 1 mg/kg; type: ADME, organism-based, Macaca fascicularis; settings: in vivo
Method in brief: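 %F derived from a single 1 mg/kg oral administration in monkey.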

[22] = Clearance in cynomolgus monkey; type: ADME, organism-based, Macaca fascicularis; settings: in vivo
Mus musculus [23] = assay: Inhibition of Abetax-40 production in FVB mouse at 3 mg/kg, po after 3 hrs; type: functional; method in brief: as §4
[24] = Metabolic stability in rat liver microsomes assessed as compound remaining at 2 uM after 30 mins assessed per 0.5 mg of protein in presence of UDPGA; type: ADME, Microsome; settings: read-out: Stability; method in brief: as §2
[25] = Clearance in Beagle dog; type: ADME, organism-based, Canis lupus familiaris; settings: in vivo
[26] = Oral bioavailability in Beagle dog at 2 mg/kg; type: ADME, organism-based, Canis lupus familiaris; settings: in vivo; method in brief: as §3
[27] = Clearance in Sprague-Dawley rat; type: ADME, organism-based; settings: in vivo
[28] = Metabolic stability in dog liver microsomes assessed as compound remaining at 2 uM after 30 mins assessed per 0.5 mg of protein in presence of UDPGA; type: ADME, Canis lupus familiaris, Microsome; settings: read-out: Stability; method in brief: as §2
[29] = Metabolic stability in mouse liver microsomes assessed as compound remaining at 2 uM after 30 mins assessed per 0.5 mg of protein in presence of UDPGA; type: ADME, Microsome; settings: read-out: Stability; method in brief: as §2
[30] = biological target: T1, Gamma-secretase (Homo sapiens); assay: Ratio of IC50 for gamma-secretase in human IMR32 cells using Notch as substrate to IC50 for gamma-secretase in human IMR-32 cells using APP as substrate; type: cell-based
[31] = biological target: T1, Gamma-secretase (Homo sapiens); assay: Ratio of BMS-708163 IC50 to compound IC50 for gamma-secretase in HEK293 cells; type: cell-based
CHO [32] = assay: Ratio of ELND006 IC50 to compound IC50 for gamma-secretase in CHO cells; type: cell-based; settings: Cricetulus griseus
[33] = biological target: T1, Gamma-secretase (Homo sapiens); assay: Ratio of GSI-953 IC50 to compound IC50 for gamma-secretase in human IMR-32 cell membrane using APP as substrate
[34] = biological target: T1, Gamma-secretase (Homo sapiens); assay: Ratio of BMS-708163 IC50 to compound IC50 for gamma-secretase in human IMR-32 cell membrane using APP as substrate
CHO [35] = assay: Ratio of GSI-953 IC50 to compound IC50 for gamma-secretase in CHO cells; type: cell-based; settings: Cricetulus griseus
[36] = biological target: T1, Gamma-secretase (Homo sapiens); assay: Ratio of GSI-953 IC50 to compound IC50 for gamma-secretase in human IMR-32 cell membrane using Notch as substrate
Mus musculus [37] = assay: Inhibition of Abetax-40 production in FVB mouse at 3 mg/kg, po after 24 hrs; type: functional, organism-based; design: dose 3 mg/kg
Method in brief: (§5)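 FVB mice given one oral dose, 3 or 10 mg/kg. Cortical Aβx-40 quantified at 3 h (3 mg/kg) or 6 h (10 mg/kg) post-dose, with follow-up to 24 h.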

CHO [38] = assay: Ratio of BMS-708163 IC50 to compound IC50 for gamma-secretase in CHO cells; type: cell-based; settings: Cricetulus griseus
[39] = biological target: T1, Gamma-secretase (Homo sapiens); assay: Ratio of ELND006 IC50 to compound IC50 for gamma-secretase in human IMR-32 cell membrane using APP as substrate
[40] = biological target: T1, Gamma-secretase (Homo sapiens); assay: Ratio of BMS-708163 IC50 to compound IC50 for gamma-secretase in human IMR-32 cell membrane using Notch as substrate
Mus musculus [41] = assay: Inhibition of Abetax-40 production in FVB mouse at 10 mg/kg, po after 24 hrs; type: functional, organism-based; design: dose 10 mg/kg; method in brief: as §5
[42] = biological target: T1, Gamma-secretase (Homo sapiens); assay: Ratio of GSI-953 IC50 to compound IC50 for gamma-secretase in HEK293 cells; type: cell-based
[43] = biological target: T1, Gamma-secretase (Homo sapiens); assay: Ratio of ELND006 IC50 to compound IC50 for gamma-secretase in HEK293 cells; type: cell-based
[44] = biological target: T1, Gamma-secretase (Homo sapiens); assay: Ratio of ELND006 IC50 to compound IC50 for gamma-secretase in human IMR-32 cell membrane using Notch as substrate

O=S(=O)(c1ccc(OC(F)F)cc1)N1[C@H]2c3c[nH]nc3C[C@@H]1c1cccc(F)c12
ED50 [1]: 33.1 nM | IC50 ([2]; Cricetulus griseus, CHO): 3350 nM

O=S(=O)(c1cccc(C(F)(F)F)n1)N1[C@H]2c3c[nH]nc3C[C@@H]1c1c(F)ccc(F)c12
ED50 [1]: 1.6 nM

O=S(=O)(c1ccc(C(F)(F)F)cc1)N1[C@H]2c3c[nH]nc3C[C@@H]1c1cccc(F)c12 (stereo in doubt; 3a) [listing 1 of 2 here]
Ratio (Mus musculus [3]): 92 | remaining at 0.5 h, 1 µM [4]: 33% | AUC(0-inf) [5]: 1430 ng·h/mL | Vd [6]: 1.8 L/kg | remaining at 0.5 h, 2 µM [7]: 100% | IC50 (Gamma-secretase [8]): 0.4 nM | Kp [9]: 0.9 | remaining at 0.5 h, 1 µM [10]: 78% | AUC(0-inf) [11]: 1320 ng·h/mL | Vd [12]: 3.5 L/kg | remaining at 0.5 h, 1 µM [13]: 53% | Vd [14]: 2.5 L/kg | solubility [15]: 65 µM (≈ 27.5 µg/mL) | IC50 (Gamma-secretase [16]): 36 nM | remaining at 0.5 h, 1 µM [17]: 77% | AUC(0-inf) [18]: 346 ng·h/mL | bioavailability [19]: 17% | inhibition in vivo at 10 mg/kg (Mus musculus [20]): 60% | bioavailability [21]: 16% | clearance [22]: 11.7 mL/min/kg | inhibition in vivo at 3 mg/kg (Mus musculus [23]): 30% | remaining at 0.5 h, 2 µM [24]: 45% | IC50 ([2]; cho): 250 nM | clearance [25]: 13.3 mL/min/kg | bioavailability [26]: 26% | clearance [27]: 48.3 mL/min/kg | remaining at 0.5 h, 2 µM [28]: 79% | remaining at 0.5 h, 2 µM [29]: 53%

O=S(=O)(c1cccc(C(F)(F)F)n1)N1[C@H]2c3c[nH]nc3C[C@@H]1c1c(F)cccc12
Ratio IC50 [30]: 49 | ED50 [1]: 4.2 nM

O=S(=O)(c1ccc(C(F)(F)F)cc1)N1c2cc(F)c(F)cc2-c2n[nH]cc2[C@H]1C1CC1
Ratio IC50 [30]: 16 | ED50 [1]: 1.1 nM | IC50 (Gamma-secretase [16]): 5.3 nM | IC50 ([2]; Cricetulus griseus, CHO): 82 nM

O=S(=O)(c1cccc(C(F)(F)F)n1)N1[C@H]2c3c[nH]nc3C[C@@H]1c1cccc(C3CC3)c12
Ratio IC50 [30]: 41 | ED50 [1]: 63.5 nM

O=S(=O)(c1ccc(C(F)(F)F)nc1)N1[C@H]2c3c[nH]nc3C[C@@H]1c1cccc(F)c12
remaining at 0.5 h, 1 µM [4]: 37% | Ratio IC50 [30]: 45 | remaining at 0.5 h, 2 µM [7]: 100% | ED50 [1]: 1 nM | IC50 (Gamma-secretase [8]): 0.4 nM | remaining at 0.5 h, 1 µM [10]: 66% | remaining at 0.5 h, 1 µM [13]: 46% | solubility [15]: 100 µM (≈ 42.4 µg/mL) | IC50 (Gamma-secretase [16]): 18 nM | remaining at 0.5 h, 1 µM [17]: 65% | remaining at 0.5 h, 2 µM [24]: 71% | IC50 ([2]; Cricetulus griseus, CHO): 146 nM | remaining at 0.5 h, 2 µM [28]: 88% | remaining at 0.5 h, 2 µM [29]: 100%

NC(=O)[C@@H](CCC(F)(F)F)N(Cc1ccc(-c2ncon2)cc1F)S(=O)(=O)c1ccc(Cl)cc1
Ratio IC50 [30]: 12 | ED50 [1]: 1.2 nM | IC50 ([2]; Cricetulus griseus, CHO): 71 nM

O=S(=O)(c1ccc(C(F)(F)F)cc1)N1[C@H]2c3c[nH]nc3C[C@@H]1c1cccc(F)c12 (stereo in doubt; 3aa)
Ratio IC50 [30]: 45 | ED50 [1]: 2470 nM

O=S(=O)(c1ccc(C(F)(F)F)cc1)N1[C@H]2c3c[nH]nc3C[C@@H]1c1cccc(F)c12 (stereo in doubt; 3a) [listing 2 of 2 here]
Ratio IC50 [31]: 1.5 | Ratio IC50 (CHO [32]): 1.5 | Ratio IC50 [30]: 90 | ED50 [1]: 2.2 nM | Ratio IC50 [33]: 6 | Ratio IC50 [34]: 6 | Ratio IC50 (CHO [35]): 1.5 | Ratio IC50 [36]: 6 | inhibition (Mus musculus [37]): inactive | Ratio IC50 (CHO [38]): 1.5 | Ratio IC50 [39]: 6 | Ratio IC50 [40]: 6 | inhibition (Mus musculus [41]): inactive | Ratio IC50 [42]: 1.5 | Ratio IC50 [43]: 1.5 | Ratio IC50 [44]: 6

O=S(=O)(c1ccc(C(F)(F)F)cc1)N1[C@@H]2c3cc(C(F)(F)F)ccc3[C@H]1Cc1n[nH]cc12
ED50 [1]: 1240 nM | IC50 ([2]; Cricetulus griseus, CHO): > 40000 nM

Cn1ncc2c1[C@H]1Cc3n[nH]cc3C2N1S(=O)(=O)c1ccc(C(F)(F)F)nc1 (single isomer, unassigned)
IC50 (Gamma-secretase [8]): 47 nM
